In ChEMBL document CHEMBL1828552, “Synthesis and studies of novel 2-(4-cyano-3-trifluoromethylphenyl amino)-4-(quinoline-4-yloxy)-6-(piperazinyl/piperidinyl)-s-triazines as potential antimicrobial, antimycobacterial and anticancer agents” (2011):
Converted amounts (≈) assume the structure as drawn.

Experiments:
Pseudomonas aeruginosa [1] = experiment: Antibacterial activity against 10^5 CFU/mL Pseudomonas aeruginosa MTCC 741 after 24 hrs by agar streak dilution method; type: functional; details: MTCC 741, 24 h
Outline: (§1)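 Agar streak dilution. Stock 100 µg/mL in DMSO; graded amounts were mixed into molten nutrient agar and poured at 4–5 mm depth. Plates carried serial dilutions over […]. About 10⁵ CFU/mL of each bacterium was applied, and plates were incubated at 37 ± 1 °C for 24 h. MIC was read from the dilution series.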

Shigella flexneri [2] = experiment: Antibacterial activity against 10^5 CFU/mL Shigella flexneri MTCC 1457 after 24 hrs by disc diffusion technique; type: functional
Outline: (§2)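 Disc diffusion on Mueller–Hinton agar poured 5 mm deep. The surface was swabbed with a 10⁵ CFU/mL […] suspension. Filter-paper discs 6.25 mm in diameter were soaked in compound in DMSO and placed on the agar. Plates were incubated 24 h at 37 ± 1 °C, and the inhibition zone was measured in mm. A DMSO disc served as blank.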

Aspergillus fumigatus [3] = experiment: Antifungal activity against 10^5 CFU/mL Aspergillus fumigatus MTCC 343 after 48 hrs by agar streak dilution method; type: functional; details: MTCC 343, 48 h
Outline: (§3)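 Agar streak dilution for fungi. Stock 100 µg/mL in DMSO; graded amounts were mixed into molten Sabouraud dextrose agar and poured at 4–5 mm depth. Serial dilutions ran over […]. About 10⁵ CFU/mL inoculum was applied, with incubation at 37 ± 1 °C for 48 h. MIC was read from the dilution series.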

Shigella flexneri [4] = experiment: Antibacterial activity against 10^5 CFU/mL Shigella flexneri MTCC 1457 after 24 hrs by agar streak dilution method; type: functional; details: MTCC 1457, 24 h; outline: as §1
Escherichia coli [5] = experiment: Antibacterial activity against 10^5 CFU/mL Escherichia coli MTCC 739 after 24 hrs by agar streak dilution method; type: functional; details: MTCC 739, 24 h; outline: as §1
Aspergillus clavatus [6] = experiment: Antifungal activity against 10^5 CFU/mL Aspergillus clavatus MTCC 1323 after 48 hrs by agar streak dilution method; type: functional; details: MTCC 1323, 48 h; outline: as §3
Candida albicans [7] = experiment: Antifungal activity against 10^5 CFU/mL Candida albicans MTCC 183 after 48 hrs by agar streak dilution method; type: functional; details: MTCC 183, 48 h; outline: as §3
Proteus vulgaris [8] = experiment: Antibacterial activity against 10^5 CFU/mL Proteus vulgaris MTCC 1771 after 24 hrs by disc diffusion technique; type: functional; outline: as §2
Bacillus cereus [9] = experiment: Antibacterial activity against 10^5 CFU/mL Bacillus cereus MTCC 619 after 24 hrs by disc diffusion technique; type: functional; outline: as §2
Escherichia coli [10] = experiment: Antibacterial activity against 10^5 CFU/mL Escherichia coli MTCC 739 after 24 hrs by disc diffusion technique; type: functional; outline: as §2
[11] = tested on: Mycobacterium tuberculosis; experiment: Antimycobacterial activity against 10^4 to 10^7 CFU/mL Mycobacterium tuberculosis H37Rv at 6.25 ug/ml by BACTEC MGIT method; type: functional
Outline: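 Primary screen at 6.25 in the BACTEC MGIT system: modified Middlebrook 7H9 broth tubes with compound, seeded with 10⁴-10⁷ CFU/mL H37Rv plus 0.1 mL egg-based L.J. medium. Incubated at 37 ± 1 °C and read daily from day 2 under UV light against positive and uninoculated controls.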

Staphylococcus aureus [12] = experiment: Antibacterial activity against 10^5 CFU/mL Staphylococcus aureus MTCC 96 after 24 hrs by disc diffusion technique; type: functional; outline: as §2
Candida albicans [13] = experiment: Antifungal activity against 10^5 CFU/mL Candida albicans MTCC 183 after 48 hrs by disc diffusion technique; type: functional
Salmonella typhi [14] = experiment: Antibacterial activity against 10^5 CFU/mL Salmonella typhi MTCC 733 after 24 hrs by agar streak dilution method; type: functional, Salmonella enterica subsp. enterica serovar Typhi; details: Salmonella enterica, MTCC 733, 24 h
DU-145 = experiment: Cytotoxicity against […] human DU145 cells after 48 hrs by SRB assay; type: functional; details: DU-145, 48 h
Outline: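 SRB assay in DU-145 cells grown in RPMI 1640 with 10% FBS and 2 mM L-glutamine. Cells were plated and held 24 h before addition of four 10-fold concentrations. After 48 h, cells were TCA-fixed, stained with 0.4% SRB and read at 540 nm. GI50, TGI and LC50 were derived against time-zero and control wells; each value is the mean of three experiments.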

Klebsiella pneumoniae [15] = experiment: Antibacterial activity against 10^5 CFU/mL Klebsiella pneumoniae MTCC 109 after 24 hrs by disc diffusion technique; type: functional; outline: as §2
Klebsiella pneumoniae [16] = experiment: Antibacterial activity against 10^5 CFU/mL Klebsiella pneumoniae MTCC 109 after 24 hrs by agar streak dilution method; type: functional; details: MTCC 109, 24 h; outline: as §1
Aspergillus niger [17] = experiment: Antifungal activity against 10^5 CFU/mL Aspergillus niger MTCC 282 after 48 hrs by agar streak dilution method; type: functional; details: MTCC 282, 48 h; outline: as §3
Aspergillus fumigatus [18] = experiment: Antifungal activity against 10^5 CFU/mL Aspergillus fumigatus MTCC 343 after 48 hrs by disc diffusion technique; type: functional
Aspergillus clavatus [19] = experiment: Antifungal activity against 10^5 CFU/mL Aspergillus clavatus MTCC 1323 after 48 hrs by disc diffusion technique; type: functional
Bacillus cereus [20] = experiment: Antibacterial activity against 10^5 CFU/mL Bacillus cereus MTCC 619 after 24 hrs by agar streak dilution method; type: functional; details: MTCC 619, 24 h; outline: as §1
Salmonella typhi [21] = experiment: Antibacterial activity against 10^5 CFU/mL Salmonella typhi MTCC 733 after 24 hrs by disc diffusion technique; type: functional, Salmonella enterica subsp. enterica serovar Typhi
Outline: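 Disc diffusion. Mueller-Hinton agar autoclaved 120 °C 30 min, poured 5 mm deep. Surface swabbed with 10⁵ CFU/mL suspension […]. 6.25 mm filter-paper discs soaked in compound in DMSO; DMSO-only disc as blank. Incubated 37 ± 1 °C, 24 h for bacteria or 48 h for fungi. Ciprofloxacin and ketoconazole discs as reference drugs. Inhibition zone measured in mm.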

Staphylococcus aureus [22] = experiment: Antibacterial activity against 10^5 CFU/mL Staphylococcus aureus MTCC 96 after 24 hrs by agar streak dilution method; type: functional; details: MTCC 96, 24 h; outline: as §1
Proteus vulgaris [23] = experiment: Antibacterial activity against 10^5 CFU/mL Proteus vulgaris MTCC 1771 after 24 hrs by agar streak dilution method; type: functional; details: MTCC 1771, 24 h; outline: as §1
Pseudomonas aeruginosa [24] = experiment: Antibacterial activity against 10^5 CFU/mL Pseudomonas aeruginosa MTCC 741 after 24 hrs by disc diffusion technique; type: functional; outline: as §2
Aspergillus niger [25] = experiment: Antifungal activity against 10^5 CFU/mL Aspergillus niger MTCC 282 after 48 hrs by disc diffusion technique; type: functional

SMILES: COc1ccc(CN2CCN(c3nc(Nc4ccc(C#N)c(C(F)(F)F)c4)nc(Oc4ccnc5ccccc45)n3)CC2)c(OC)c1OC
- MIC (Pseudomonas aeruginosa [1]): 6.25 µg/mL (≈ 9.29 µM)
- inhibition zone (IZ) (Shigella flexneri [2]): 25 mm
- MIC (Aspergillus fumigatus [3]): 25 µg/mL (≈ 37.2 µM)
- MIC (Shigella flexneri [4]): 12.5 µg/mL (≈ 18.6 µM)
- MIC (Escherichia coli [5]): 12.5 µg/mL (≈ 18.6 µM)
- MIC (Aspergillus clavatus [6]): 12.5 µg/mL (≈ 18.6 µM)
- MIC (Candida albicans [7]): 25 µg/mL (≈ 37.2 µM)
- inhibition zone (IZ) (Proteus vulgaris [8]): 26 mm
- inhibition zone (IZ) (Bacillus cereus [9]): 26 mm
- inhibition zone (IZ) (Escherichia coli [10]): 26 mm
- inhibition at 6.25 µg/mL [11]: 99%
- inhibition zone (IZ) (Staphylococcus aureus [12]): 28 mm
- inhibition zone (IZ) (Candida albicans [13]): 25 mm
- MIC (Salmonella typhi [14]): 12.5 µg/mL (≈ 18.6 µM)
- GI50 (DU-145): > 100 µM
- LC50 (concentration giving 50% net cell kill relative to time zero) (DU-145): > 100 µM
- TGI (DU-145): > 100 µM
- inhibition zone (IZ) (Klebsiella pneumoniae [15]): 23 mm
- MIC (Klebsiella pneumoniae [16]): 12.5 µg/mL (≈ 18.6 µM)
- MIC (Aspergillus niger [17]): 12.5 µg/mL (≈ 18.6 µM)
- inhibition zone (IZ) (Aspergillus fumigatus [18]): 27 mm
- inhibition zone (IZ) (Aspergillus clavatus [19]): 28 mm
- MIC (Bacillus cereus [20]): 6.25 µg/mL (≈ 9.29 µM)
- inhibition zone (IZ) (Salmonella typhi [21]): 26 mm
- MIC (Staphylococcus aureus [22]): 6.25 µg/mL (≈ 9.29 µM)
- MIC (Proteus vulgaris [23]): 6.25 µg/mL (≈ 9.29 µM)
- inhibition zone (IZ) (Pseudomonas aeruginosa [24]): 26 mm
- inhibition zone (IZ) (Aspergillus niger [25]): 27 mm

SMILES: N#Cc1ccc(Nc2nc(Oc3ccnc4ccccc34)nc(N3CCN(c4cccc(C(F)(F)F)c4)CC3)n2)cc1C(F)(F)F
- MIC (Pseudomonas aeruginosa [1]): 6.25 µg/mL (≈ 9.82 µM)
- inhibition zone (IZ) (Shigella flexneri [2]): 25 mm
- MIC (Aspergillus fumigatus [3]): 25 µg/mL (≈ 39.3 µM)
- MIC (Shigella flexneri [4]): 12.5 µg/mL (≈ 19.6 µM)
- MIC (Escherichia coli [5]): 12.5 µg/mL (≈ 19.6 µM)
- MIC (Aspergillus clavatus [6]): 12.5 µg/mL (≈ 19.6 µM)
- MIC (Candida albicans [7]): 25 µg/mL (≈ 39.3 µM)
- inhibition zone (IZ) (Proteus vulgaris [8]): 25 mm
- inhibition zone (IZ) (Bacillus cereus [9]): 28 mm
- inhibition zone (IZ) (Escherichia coli [10]): 26 mm
- inhibition at 6.25 µg/mL [11]: 99%
- inhibition zone (IZ) (Staphylococcus aureus [12]): 28 mm
- inhibition zone (IZ) (Candida albicans [13]): 26 mm
- MIC (Salmonella typhi [14]): 12.5 µg/mL (≈ 19.6 µM)
- GI50 (DU-145): 38.7 µM
- LC50 (concentration giving 50% net cell kill relative to time zero) (DU-145): > 100 µM
- TGI (DU-145): 74.1 µM
- inhibition zone (IZ) (Klebsiella pneumoniae [15]): 23 mm
- MIC (Klebsiella pneumoniae [16]): 25 µg/mL (≈ 39.3 µM)
- MIC (Aspergillus niger [17]): 12.5 µg/mL (≈ 19.6 µM)
- inhibition zone (IZ) (Aspergillus fumigatus [18]): 27 mm
- inhibition zone (IZ) (Aspergillus clavatus [19]): 28 mm
- MIC (Bacillus cereus [20]): 6.25 µg/mL (≈ 9.82 µM)
- inhibition zone (IZ) (Salmonella typhi [21]): 27 mm
- MIC (Staphylococcus aureus [22]): 6.25 µg/mL (≈ 9.82 µM)
- MIC (Proteus vulgaris [23]): 12.5 µg/mL (≈ 19.6 µM)
- inhibition zone (IZ) (Pseudomonas aeruginosa [24]): 25 mm
- inhibition zone (IZ) (Aspergillus niger [25]): 27 mm

SMILES: N#Cc1ccc(Nc2nc(Oc3ccnc4ccccc34)nc(N3CCN(c4ccc(F)cc4)CC3)n2)cc1C(F)(F)F
- MIC (Pseudomonas aeruginosa [1]): 25 µg/mL (≈ 42.6 µM)
- inhibition zone (IZ) (Shigella flexneri [2]): 21 mm
- MIC (Aspergillus fumigatus [3]): 50 µg/mL (≈ 85.2 µM)
- MIC (Shigella flexneri [4]): 50 µg/mL (≈ 85.2 µM)
- MIC (Escherichia coli [5]): 50 µg/mL (≈ 85.2 µM)
- MIC (Aspergillus clavatus [6]): 50 µg/mL (≈ 85.2 µM)
- MIC (Candida albicans [7]): 50 µg/mL (≈ 85.2 µM)
- inhibition zone (IZ) (Proteus vulgaris [8]): 24 mm
- inhibition zone (IZ) (Bacillus cereus [9]): 26 mm
- inhibition zone (IZ) (Escherichia coli [10]): 22 mm
- inhibition zone (IZ) (Staphylococcus aureus [12]): 25 mm
- inhibition zone (IZ) (Candida albicans [13]): 24 mm
- MIC (Salmonella typhi [14]): 25 µg/mL (≈ 42.6 µM)
- GI50 (DU-145): > 100 µM
- LC50 (concentration giving 50% net cell kill relative to time zero) (DU-145): > 100 µM
- TGI (DU-145): > 100 µM
- inhibition zone (IZ) (Klebsiella pneumoniae [15]): 23 mm
- MIC (Klebsiella pneumoniae [16]): 25 µg/mL (≈ 42.6 µM)
- MIC (Aspergillus niger [17]): 12.5 µg/mL (≈ 21.3 µM)
- inhibition zone (IZ) (Aspergillus fumigatus [18]): 24 mm
- inhibition zone (IZ) (Aspergillus clavatus [19]): 25 mm
- MIC (Bacillus cereus [20]): 6.25 µg/mL (≈ 10.7 µM)
- inhibition zone (IZ) (Salmonella typhi [21]): 24 mm
- MIC (Staphylococcus aureus [22]): 25 µg/mL (≈ 42.6 µM)
- MIC (Proteus vulgaris [23]): 25 µg/mL (≈ 42.6 µM)
- inhibition zone (IZ) (Pseudomonas aeruginosa [24]): 23 mm
- inhibition zone (IZ) (Aspergillus niger [25]): 26 mm
